In brackets after ≈: the same amount, converted by molar mass. Activity calls are given as the source filed them. No cut-off for these calls is given here.
Columns and labels:
[1] = system: Candida albicans; experiment: Inhibition of biofilm formation of fluconazole-sensitive Candida albicans SC5314 at 64 ug/ml after 48 hrs by XTT assay relative to control; type: functional; conditions: SC5314, 48 h
Outline: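 Biofilm formation by C. albicans SC5314 or 103 in presence of 2–64 μg/mL drug (fluconazole 64 μg/mL reference); quantified by XTT reduction as % of blank control; mean ± standard deviation of three independent experiments, ANOVA and Student t test.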

[2] = system: Candida tropicalis; experiment: Antifungal activity against Candida tropicalis after 7 days by serial dilution method; type: functional; conditions: 168 h
[3] = system: Pichia kudriavzevii; experiment: Antifungal activity against Candida krusei 0710397 after 7 days by serial dilution method; type: functional; conditions: Pichia kudriavzevii, 0710397, 168 h
[4] = molecular target: T1, CYP2C9 (Homo sapiens, UniProt P11712); experiment: Inhibition of CYP2C9 in human liver microsomes assessed as tolbutamide conversion to 4-hydroxy tolbutamide at 25 uM preincubated for 10 mins followed by NADPH addition measured after 15 mins by LC-MS/MS analysis relative to control; type: ADME; conditions: probe tolbutamide
[5] = system: Candida albicans; experiment: Inhibition of biofilm formation of fluconazole-sensitive Candida albicans SC5314 at 4 ug/ml after 48 hrs by XTT assay relative to control; type: functional; conditions: SC5314, 48 h
Outline: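 Biofilm formation by C. albicans SC5314 was tested with compound at 2–64 μg/mL. Untreated and fluconazole 64 μg/mL controls were included. Biofilm was quantified by XTT reduction and expressed as % of untreated control. Mean ± SD of three independent experiments; ANOVA and Student t test, p<0.05.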

[6] = system: Candida albicans; experiment: Inhibition of hyphal growth of fluconazole-sensitive Candida albicans SC5314 assessed as appearance of unicellular budding yeast form at 4 to 8 ug/ml after 16 hrs by light microscopic analysis; type: functional, organism-based
Outline: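 C. albicans SC5314 was grown in RPMI 1640 at 37 °C for 16 h, without compound or with 2–8 μg/mL. A fluconazole 8 μg/mL control was included. Cell morphology (hyphae, pseudohyphae, budding yeast) was then scored by microscopy.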

[7] = system: WI-38; experiment: Cytotoxicity against human WI38 cells by MTT assay; type: cell-based
[8] = system: Candida albicans; experiment: Antifungal activity against fluconazole-sensitive Candida albicans SC5314 after 24 hrs by serial dilution method; type: functional; conditions: SC5314, 24 h
[9] = system: Candida albicans; experiment: Antifungal activity against fluconazole-sensitive Candida albicans SC5314 assessed as cell membrane damage at 8 ug/ml after 8 hrs by TEM analysis; type: functional, organism-based
Outline: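 Transmission electron microscopy of C. albicans SC5314 cells exposed to 8 μg/mL drug for 8 h; untreated cells as reference; cell wall, membrane, cytoplasm and vacuole morphology inspected.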

[10] = molecular target: T2, CYP3A4 (Homo sapiens, UniProt P08684); experiment: Inhibition of CYP3A4 in human liver microsomes assessed as testosterone conversion to 6-hydroxy testosterone at 25 uM preincubated for 10 mins followed by NADPH addition measured after 15 mins by LC-MS/MS analysis relative to control; type: ADME; conditions: probe testosterone
[11] = molecular target: T1, CYP2C9; experiment: Inhibition of CYP2C9 in human liver microsomes assessed as tolbutamide conversion to 4-hydroxy tolbutamide at 2.5 uM preincubated for 10 mins followed by NADPH addition measured after 15 mins by LC-MS/MS analysis relative to control; type: ADME; conditions: probe tolbutamide
[12] = molecular target: T2, CYP3A4; experiment: Inhibition of CYP3A4 in human liver microsomes assessed as testosterone conversion to 6-hydroxy testosterone at 2.5 uM preincubated for 10 mins followed by NADPH addition measured after 15 mins by LC-MS/MS analysis relative to control; type: ADME; conditions: probe testosterone
[13] = system: Candida albicans; experiment: Antifungal activity against fluconazole-sensitive Candida albicans SC5314 assessed as change in lanosterol composition at 8 ug/ml after 24 hrs by GC-MS analysis (reference value: 1.5%); type: functional
Outline: (§1)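 C. albicans SC5314 exposed to 8 μg/mL for 24 h, sterols analysed by GC-MS with cholesterol internal standard; each sterol expressed as % of total sterol fraction versus no-drug control; average of three independent experiments.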

[14] = system: Candida albicans; experiment: Antifungal activity against fluconazole-sensitive Candida albicans SC5314 assessed as necrosis at 8 ug/ml after 8 hrs by TEM analysis; type: functional, organism-based
Outline: (§2)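 Transmission electron microscopy of C. albicans SC5314 cells exposed to 8 μg/mL for 8 h. Untreated cells and cells given fluconazole 8 μg/mL for 8 h served as controls. Cell wall layers, cytoplasmic density and vacuole shape were compared by eye.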

[15] = system: Candida albicans; experiment: Antifungal activity against fluconazole-sensitive Candida albicans SC5314 assessed as thinning of outer sphere of cell wall at 8 ug/ml after 8 hrs by TEM analysis; type: functional, organism-based; outline: as §2
[16] = molecular target: Cytochrome P450 2C19 (Homo sapiens, UniProt P33261); experiment: Inhibition of CYP2C19 in human liver microsomes assessed as S-mephenytoin conversion to 4'-hydroxy mephenytoin preincubated for 10 mins followed by NADPH addition measured after 15 mins by LC-MS/MS analysis; type: ADME
[17] = system: Candida albicans; experiment: Antifungal activity against fluconazole-resistant Candida albicans 805 after 24 hrs by serial dilution method; type: functional; conditions: Candida albicans, 805, 24 h
[18] = system: Candida albicans; experiment: Fungicidal activity against fluconazole-sensitive Candida albicans SC5314 after 12 to 48 hrs; type: functional, organism-based
Outline: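 Time-kill assay starting from 10^5 CFU/mL C. albicans SC5314. Test concentrations ranged from 2–32 μg/mL. Untreated and fluconazole 32 μg/mL controls were included. Viable counts (CFU/mL) were taken at 0, 12, 24 and 48 h of incubation.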

[19] = system: Candida albicans; experiment: Fungicidal activity against fluconazole-resistant Candida albicans 103 assessed as growth inhibition at 4 to 32 ug/ml after 12 to 48 hrs; type: functional, organism-based
Outline: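 Time-kill: C. albicans (SC5314 or 103) inoculated at 10^5 CFU/mL, untreated or with drug (2–32 μg/mL; fluconazole 32 μg/mL reference); CFU/mL counted after 0, 12, 24 and 48 h.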

[20] = system: Candida albicans; experiment: Antifungal activity against fluconazole-sensitive Candida albicans SC5314 assessed as abnormal vacuole shape at 8 ug/ml after 8 hrs by TEM analysis; type: functional, organism-based; outline: as §2
[21] = molecular target: CYP2C19 (Homo sapiens, UniProt P33261); experiment: Inhibition of CYP2C19 in human liver microsomes assessed as S-mephenytoin conversion to 4'-hydroxy mephenytoin at 25 uM preincubated for 10 mins followed by NADPH addition measured after 15 mins by LC-MS/MS analysis relative to control; type: ADME; conditions: probe S-mephenytoin
[22] = system: Candida albicans; experiment: Antifungal activity against fluconazole-resistant Candida albicans 100 after 24 hrs by serial dilution method; type: functional; conditions: Candida albicans, 100, 24 h
[23] = system: Candida albicans; experiment: Antifungal activity against fluconazole-sensitive Candida albicans SC5314 assessed as change in eburicol composition at 8 ug/ml after 24 hrs by GC-MS analysis relative to control; type: functional; outline: as §1
[24] = system: Candida albicans; experiment: Antifungal activity against fluconazole-sensitive Candida albicans SC5314 assessed as thickening of middle sphere of cell wall at 8 ug/ml after 8 hrs by TEM analysis; type: functional, organism-based; outline: as §2
[25] = molecular target: T2, CYP3A4; experiment: Inhibition of CYP3A4 in human liver microsomes assessed as midazolam conversion to 1'-hydroxy midazolam at 25 uM preincubated for 10 mins followed by NADPH addition measured after 15 mins by LC-MS/MS analysis relative to control; type: ADME; conditions: probe midazolam
[26] = system: Candida albicans; experiment: Antifungal activity against fluconazole-sensitive Candida albicans SC5314 assessed as change in obtusifoliol composition at 8 ug/ml after 24 hrs by GC-MS analysis relative to control; type: functional; outline: as §1

T2 sequence (P08684 whole entry): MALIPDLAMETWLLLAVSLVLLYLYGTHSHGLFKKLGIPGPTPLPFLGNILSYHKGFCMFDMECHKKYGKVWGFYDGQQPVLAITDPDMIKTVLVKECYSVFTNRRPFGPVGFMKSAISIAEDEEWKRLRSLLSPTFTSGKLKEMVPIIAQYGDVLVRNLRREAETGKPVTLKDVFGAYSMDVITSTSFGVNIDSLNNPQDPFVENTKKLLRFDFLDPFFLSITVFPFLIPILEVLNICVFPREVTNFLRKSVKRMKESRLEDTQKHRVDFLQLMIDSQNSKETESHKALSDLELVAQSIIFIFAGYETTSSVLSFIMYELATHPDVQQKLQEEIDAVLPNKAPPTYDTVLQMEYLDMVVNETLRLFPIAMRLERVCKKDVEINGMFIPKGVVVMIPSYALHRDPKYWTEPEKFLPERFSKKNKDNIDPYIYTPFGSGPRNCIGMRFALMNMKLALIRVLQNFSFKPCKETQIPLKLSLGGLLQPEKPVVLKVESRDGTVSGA
T1 sequence (P11712 whole entry): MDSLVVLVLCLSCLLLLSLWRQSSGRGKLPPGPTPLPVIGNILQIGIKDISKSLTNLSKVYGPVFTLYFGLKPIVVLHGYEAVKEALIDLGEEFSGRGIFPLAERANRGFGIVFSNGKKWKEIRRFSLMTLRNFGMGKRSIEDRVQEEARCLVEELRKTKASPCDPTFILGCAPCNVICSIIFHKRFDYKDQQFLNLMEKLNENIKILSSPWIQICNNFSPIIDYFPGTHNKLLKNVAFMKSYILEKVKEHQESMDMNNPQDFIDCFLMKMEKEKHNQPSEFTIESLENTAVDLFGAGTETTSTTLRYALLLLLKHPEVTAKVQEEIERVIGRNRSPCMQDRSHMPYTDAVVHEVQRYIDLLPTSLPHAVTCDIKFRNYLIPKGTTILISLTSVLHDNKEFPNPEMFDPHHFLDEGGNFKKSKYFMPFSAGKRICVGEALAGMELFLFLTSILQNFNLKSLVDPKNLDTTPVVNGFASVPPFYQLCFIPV
Chain of CYP2C19 (P33261 whole entry): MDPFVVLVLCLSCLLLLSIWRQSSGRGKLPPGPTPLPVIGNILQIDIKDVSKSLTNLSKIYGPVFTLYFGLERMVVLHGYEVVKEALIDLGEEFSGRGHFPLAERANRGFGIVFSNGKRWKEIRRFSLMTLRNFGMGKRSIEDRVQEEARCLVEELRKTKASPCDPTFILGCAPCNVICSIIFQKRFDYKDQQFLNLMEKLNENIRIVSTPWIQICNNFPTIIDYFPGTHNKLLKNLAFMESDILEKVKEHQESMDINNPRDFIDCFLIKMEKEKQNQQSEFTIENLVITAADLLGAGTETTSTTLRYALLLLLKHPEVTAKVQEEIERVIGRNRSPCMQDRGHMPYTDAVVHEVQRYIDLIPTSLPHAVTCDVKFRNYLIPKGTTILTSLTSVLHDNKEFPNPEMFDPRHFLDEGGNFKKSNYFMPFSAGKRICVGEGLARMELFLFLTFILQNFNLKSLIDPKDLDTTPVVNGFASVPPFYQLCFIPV
Chain of Cytochrome P450 2C19 (P33261 whole entry): as above

`Fc1ccc2c(c1)c1c(n2CCCOc2ccc(Cl)cc2)CCNC1` was tested, and the inhibition at 64 µg/mL [1] was greater than 80%, the MIC80 [2] was 4 µg/mL (≈ 11.1 µM) and the MIC80 [3] was 4 µg/mL (≈ 11.1 µM). For the same molecule, the inhibition at 0.25 h, 25 µM [4] was 36%, the inhibition at 4 µg/mL [5] was greater than 50% and the “growth inhibition (GI)” value [6] was “Active”. For the same molecule, the IC50 [7] was greater than 40 µg/mL, the MIC80 [8] was 2 µg/mL (≈ 5.57 µM) and the Activity [9] was “inactive”. It also gave an inhibition at 0.25 h, 25 µM [10] of -35%, an inhibition at 0.25 h, 2.5 µM [11] of 8% and an inhibition at 0.25 h, 2.5 µM [12] of -10%. The Activity [13] was 12.2%, the Activity [14] was “Active” and the Activity [15] was “Active”. The IC50 [16] was greater than 25 µM, the MIC80 [17] was 4 µg/mL (≈ 11.1 µM) and the Activity [18] was “Dose-dependent effect”. The “growth inhibition (GI)” value [19] was “Active”, the Activity [20] was “Active” and the inhibition at 0.25 h, 25 µM [21] was 33%. The MIC80 [22] was 4 µg/mL (≈ 11.1 µM), the Activity [23] was 12.4% and the Activity [24] was “Active”. It also gave an inhibition at 0.25 h, 25 µM [25] of 50% and an Activity [26] of 3.7%.
